Data: ChEMBL document CHEMBL5154634, “A Modular Synthetic Route Involving N-Aryl-2-nitrosoaniline Intermediates Leads to a New Series of 3-Substituted Halogenated Phenazine Antibacterial Agents” (J Med Chem, 2021)
Converted amounts (≈) assume the structure as drawn.

Legend:
Staphylococcus aureus [1] = assay: Antibacterial activity against methicillin-resistant Staphylococcus aureus BAA-44 assessed as bacterial growth inhibition incubated for 16 hrs by broth microdilution susceptibility test; type: functional
Procedure, shortened: (§1)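 CLSI broth microdilution with 11 twofold dilutions (0.05–50 μM). Medium was LB for the staphylococci and BHI for VRE 700221. About 10^5 cells per well from a log-phase culture. […] DMSO vehicle up to 0.5% v/v. At least three independent experiments.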

[2] = test system: Staphylococcus epidermidis; assay: Antibacterial activity against methicillin-resistant Staphylococcus epidermidis ATCC 35984 assessed as bacterial growth inhibition incubated for 16 hrs by broth microdilution susceptibility test; type: functional
Procedure, shortened: (§2)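 CLSI broth microdilution with 11 twofold dilutions (0.05–50 μM). About 10^5 cells per well from a log-phase culture. DMSO vehicle up to 0.5% v/v. At least three independent experiments.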

Enterococcus faecalis [3] = assay: Antibacterial activity against Enterococcus faecalis OG1RF ATCC 47077 assessed as bacterial growth inhibition incubated for 16 hrs by broth microdilution susceptibility test; type: functional
[4] = test system: Mycobacterium tuberculosis; assay: Antibacterial activity against Mycobacterium tuberculosis H37Ra ATCC 25177 assessed as bacterial growth inhibition incubated for 7 days by absorbance based analysis; type: functional; settings: H37Ra ATCC 25177, 168 h, time 7 day
Procedure, shortened: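 H37Ra grown 2 weeks in Middlebrook 7H9, then diluted to OD600 0.01. Compounds added in twofold dilutions, final 0.024–50 μM, with 0.5% DMSO and streptomycin as positive control. Incubated 7 days at 37 °C. MIC is the lowest concentration with no growth, with OD600 recorded. At least three independent experiments.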

[5] = test system: Mycobacterium tuberculosis; assay: Antibacterial activity against Mycobacterium tuberculosis CDC1551 assessed as bacterial growth inhibition incubated for 5 days by luminescence based analysis; type: functional; settings: CDC1551, 120 h, time 5 day
Procedure, shortened: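 Bioluminescent Mtb-lux CDC1551 reporter grown in Middlebrook 7H9 with 0.05% Tween 80, 10% OADC and kanamycin to OD600 0.4–0.8, then diluted to OD600 0.02. Added to twofold drug dilutions (0.003–200 μM). Incubated 5 days at 37 °C, 5% CO2. Luminescence read against 1% DMSO and 10 μM rifampicin controls to give % growth inhibition. MIC taken from a modified Gompertz fit.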

HeLa = assay: Cytotoxicity against human HeLa cells assessed as reduction in cell viability incubated for 24 hrs by LDH release assay; type: toxicity, cell-based
Procedure, shortened: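 HeLa cells in DMEM with 10% FBS, treated at 70–80% confluence with 25, 50 and 100 μM for 24 h. LDH in supernatant measured by 30 min reaction at room temperature, then stop solution and absorbance at 490 nm. Controls: 2% Triton X-100 (maximum), medium only, DMSO vehicle. Three independent experiments.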

J774 = assay: Cytotoxicity against mouse J774 cells assessed as reduction in cell viability […] by Alamar blue assay; type: toxicity, cell-based
HepG2 = assay: Cytotoxicity against human HepG2 cells assessed as reduction in cell viability […] by Alamar blue assay; type: toxicity, cell-based
Staphylococcus aureus [6] = assay: Bactericidal activity against methicillin-resistant Staphylococcus aureus BAA-1707 planktonic cells assessed as planktonic eradication incubated for 24 hrs followed by incubation for overnight in fresh medium by Calgary biofilm device assay; type: functional
Procedure, shortened: (§3)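 Calgary biofilm device. Biofilms grown 24 h at 37 °C in TSB with 0.5% glucose, then challenged 24 h with twofold compound dilutions. 20 μL of challenge medium transferred into fresh TSB with 0.5% glucose and incubated overnight at 37 °C. MBC is the concentration with no visible turbidity. At least three independent experiments.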

Staphylococcus aureus [7] = assay: Antibiofilm activity against methicillin-resistant Staphylococcus aureus BAA-1707 biofilms assessed as biofilm eradication incubated for 24 hrs followed by incubation for 24 hrs in fresh medium by Calgary biofilm device assay; type: functional
Procedure, shortened: (§4)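 Calgary biofilm device. Mid-log culture diluted 1000-fold in TSB with 0.5% glucose; biofilms grown on pegs 24 h at 37 °C. Pegs washed and challenged with twofold compound dilutions for 24 h at 37 °C, then moved to fresh medium for 24 h. MBEC is the lowest concentration leaving wells non-turbid. At least three independent experiments.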

Erythrocyte = assay: Hemolytic activity against human RBC at 200 uM measured after 1 hr; type: toxicity, cell-based
Procedure, shortened: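 2% hRBCs exposed to compound at 200 μM final, added from DMSO stock, for 1 h at 37 °C. Supernatant OD read at 405 nm. Hemolysis normalized between DMSO (0%) and Triton X (100%); three independent experiments.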

Enterococcus faecium [8] = assay: Bactericidal activity against methicillin-resistant vancomycin-resistant Enterococcus faecium ATCC 700221 planktonic cells assessed as planktonic eradication incubated for 24 hrs followed by incubation for overnight in fresh medium by Calgary biofilm device assay; type: functional; procedure, shortened: as §3
Enterococcus faecium [9] = assay: Antibiofilm activity against methicillin-resistant vancomycin-resistant Enterococcus faecium ATCC 700221 biofilms assessed as biofilm eradication incubated for 24 hrs followed by incubation for 24 hrs in fresh medium by Calgary biofilm device assay; type: functional; procedure, shortened: as §4
Enterococcus faecium [10] = assay: Antibacterial activity against vancomycin-resistant Enterococcus faecium ATCC 700221 assessed as bacterial growth inhibition incubated for 16 hrs by broth microdilution susceptibility test; type: functional; procedure, shortened: as §1
[11] = test system: Staphylococcus epidermidis; assay: Antibiofilm activity against methicillin-resistant Staphylococcus epidermidis ATCC 35984 biofilms assessed as biofilm eradication incubated for 24 hrs followed by incubation for 24 hrs in fresh medium by Calgary biofilm device assay; type: functional; procedure, shortened: as §4
Enterococcus faecalis [12] = assay: Bactericidal activity against […] Enterococcus faecalis OG1RF ATCC 47077 planktonic cells assessed as planktonic eradication incubated for 24 hrs followed by incubation for overnight in fresh medium by Calgary biofilm device assay; type: functional
Procedure, shortened: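 Calgary biofilm device in BHI. Biofilms grown 24 h at 37 °C and challenged 24 h with twofold compound dilutions. Challenge medium subcultured 1:10 into fresh BHI overnight at 37 °C. MBC is the concentration with no turbidity. At least three independent experiments.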

Staphylococcus aureus [13] = assay: Antibacterial activity against methicillin-resistant Staphylococcus aureus BAA-1707 assessed as bacterial growth inhibition incubated for 16 hrs by broth microdilution susceptibility test; type: functional; procedure, shortened: as §2

| Structure (SMILES) | MIC (Staphylococcus aureus [1]) | MIC [2] | MIC [5] | IC50 (HeLa) | IC50 (J774) | IC50 (HepG2) | MBC (Staphylococcus aureus [6]) | MBEC (Staphylococcus aureus [7]) | Activity (Erythrocyte) | MBEC (Enterococcus faecium [9]) | MIC (Enterococcus faecium [10]) | MIC (Staphylococcus aureus [13]) | other results |
| --- | --- | --- | --- | --- | --- | --- | --- | --- | --- | --- | --- | --- | --- |
| Cc1c(Br)ccc2nc3c(O)cc(Cl)cc3nc12 | 0.3 µM (≈ 0.0971 µg/mL) | 0.78 µM (≈ 0.252 µg/mL) | 3.27 µM (≈ 1.06 µg/mL) | > 100 µM | > 200 µM | > 200 µM | 18.8 µM (≈ 6.08 µg/mL) | […] | <= 1% | – | – | – | MIC (Enterococcus faecalis [3]): 2.35 µM (≈ 0.76 µg/mL); MIC [4]: 6.25 µM (≈ 2.02 µg/mL) |
| CCCCCCCCCC(=O)N[C@@H](Cc1c[nH]c2ccccc12)C(=O)N[C@H](CC(N)=O)C(=O)N[C@@H](CC(=O)O)C(=O)N[C@@H]1C(=O)NCC(=O)N[C@@H](CCCN)C(=O)N[C@@H](CC(=O)O)C(=O)N[C@H](C)C(=O)N[C@@H](CC(=O)O)C(=O)NCC(=O)N[C@H](CO)C(=O)N[C@@H]([C@H](C)CC(=O)O)C(=O)N[C@@H](CC(=O)c2ccccc2N)C(=O)O[C@@H]1C | – | – | – | – | – | – | – | >2000 µM | – | 93.8 µM | – | – | MBC (Enterococcus faecium [8]): 375 µM (≈ 608 µg/mL) |
| Oc1c(Br)c(Cl)c(Br)c2nc3c(Br)cccc3nc12 | 0.2 µM (≈ 0.0935 µg/mL) | 0.1 µM (≈ 0.0467 µg/mL) | 3.91 µM (≈ 1.83 µg/mL) | 100 µM | > 200 µM | > 200 µM | 3.13 µM (≈ 1.46 µg/mL) | 6.25 µM | <= 1% | 0.3 µM | 0.15 µM (≈ 0.0701 µg/mL) | – | MBEC [11]: […]; MBC (Enterococcus faecalis [12]): 6.25 µM (≈ 2.92 µg/mL) |
| Oc1cc(Cl)cc2nc3ccc(Br)cc3nc12 | – | > 50 µM | – | – | – | – | – | – | – | – | > 50 µM | 9.38 µM (≈ 2.9 µg/mL) | – |
| Oc1cc(Cl)cc2nc3c(Oc4ccccc4)cccc3nc12 | 3.13 µM (≈ 1.01 µg/mL) | 3.13 µM (≈ 1.01 µg/mL) | – | – | – | – | – | – | – | – | – | 3.13 µM (≈ 1.01 µg/mL) | – |
